Screens from PubChem.
MrgX1 ag = human MrgX1 receptor agonism, primary screen; Q96LB2; MrgX1-HEK293 cells, Fluo-4 calcium fluorescence, agonist mode; active compounds read high; B-score at 10 µM; 310,000 tested, 0.44% active;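 active means calcium response B-score plate-corrected fluorescence ratio at least 3 library SD, with starting fluorescence B-score inside 5 SD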
Target sequence (Q96LB2 whole entry, looked up): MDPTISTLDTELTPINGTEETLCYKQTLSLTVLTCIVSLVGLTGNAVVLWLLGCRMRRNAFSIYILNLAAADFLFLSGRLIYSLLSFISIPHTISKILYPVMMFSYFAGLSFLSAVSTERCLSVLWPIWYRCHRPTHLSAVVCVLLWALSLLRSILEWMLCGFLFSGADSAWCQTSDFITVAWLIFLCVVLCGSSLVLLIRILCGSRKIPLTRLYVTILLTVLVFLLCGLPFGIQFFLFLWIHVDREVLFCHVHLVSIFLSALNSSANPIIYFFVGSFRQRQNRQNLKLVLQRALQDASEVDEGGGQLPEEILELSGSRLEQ
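Assay system: stable human MrgX1 HEK293 cell line. Quantity: 15,000 cells per well. Schedule: cells plated overnight, dye loaded 0.5 h 37 °C, 0.5 h room temperature. Detection: Fluo-4 NW calcium-flux fluorescence, kinetic read. Read-out basis: peak-minus-minimum fluorescence over baseline, converted to B scores. Control set: positive and negative control wells on each plate.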
RGS4 pot = potentiators or activators of RGS4; HEK293 M3R/inducible RGS4, carbachol calcium flux Fluo4; active compounds read low; B-score at 10 µM; 310,000 tested, 0.92% active;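 active means B-score of the integrated calcium signal more than 4 SD below the library mean, with starting fluorescence not abnormally high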;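 further: negative B-score means reduced calcium response which marks RGS4 activation or potentiation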
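Assay system: Inducible-RGS4 HEK293 cells carrying M3 receptor | Schedule: Compound preincubation 20 min at room temperature before agonist | Signal: Kinetic calcium fluorescence imaging with Fluo4-AM dye, 2 µM | Read-out basis: B score from integrated fluorescence ratio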
MrgX1 PAM = human MrgX1 positive allosteric modulation, primary screen; Q96LB2; MrgX1-HEK293, Fluo-4 calcium flux, FDSS; active compounds read high; B-score at 10 µM; 310,000 tested, 0.63% active;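 active means plate-corrected calcium response at least 3 library SD above typical, normal starting fluorescence, not activating the receptor alone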;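 further: compound read alongside a low EC10 to EC30 dose of BAM8-22 agonist; peak minus trough fluorescence over baseline measured at the second addition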
RGS4 block = inhibitors of human RGS4. AID 463165. B-score at 10 µM. P49798. 310,000 tested, 0.45% active. HEK293 M3R/RGS4 inducible, Fluo-4 calcium flux; active compounds read high; triggered by carbachol at its EC20;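 active means B-score, a plate-corrected calcium signal, over three deviations above library mean, with baseline fluorescence within five deviations of library mean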;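 further: RGS4 expression induced by doxycycline in cells with stable M3 receptor; B-score is computed from the integrated fluorescence ratio over baseline after carbachol; higher B-score means a larger calcium signal and so more RGS4 inhibition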
Target sequence (P49798 whole entry, looked up): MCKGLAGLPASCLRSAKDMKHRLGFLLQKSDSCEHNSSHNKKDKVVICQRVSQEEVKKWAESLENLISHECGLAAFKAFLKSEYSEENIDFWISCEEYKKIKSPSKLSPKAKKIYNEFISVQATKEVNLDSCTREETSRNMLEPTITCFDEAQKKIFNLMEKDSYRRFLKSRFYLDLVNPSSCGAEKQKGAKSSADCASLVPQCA
MrgX1 antag = human MrgX1 receptor antagonism, primary screen | 310,000 tested, 1.3% active | Q96LB2 | B-score at 10 µM | AID 588676 | MRGX1-HEK293 calcium flux, Fluo-4, BAM8-22 antagonism; active compounds read low;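 active means calcium-response B-score plate-corrected more than 3 library SD below zero, starting fluorescence within 5 deviations, no agonist response on first addition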;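 further: peak minus trough fluorescence over baseline after final BAM8-22 challenge near maximal dose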
PHOSPHO1 inh = blocks human PHOSPHO1 phosphatase activity; inhibition, % at 13.3 µM; 290,000 tested, 1.1% active; Q8TCT1; recombinant PHOSPHO1, absorbance phosphatase assay; in the data active means inhibition above about 60%
RGS4 act valid = confirmation of RGS4 activators. inhibition, % at 10 µM. shares compounds with RGS4 pot. 1,100 tested, 89% active. HEK293 M3R/RGS4 inducible, carbachol calcium flux Fluo4;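 active means inhibition above 3 SD of the buffer control wells, cut at about 41% in these data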;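 further: signal is the integrated peak-minus-minimum Fluo4 fluorescence over baseline ratio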
RGS4 act ctr = counter-screen for RGS4 activators: effect in non-induced cells; shares compounds with RGS4 pot; HEK293 M3R non-induced RGS4, Fluo4 calcium flux; after carbachol challenge at its EC90; inhibition, % at 10 µM; 1,100 tested, 82% active;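 active means inhibition exceeding 3 SD of buffer-only control wells, cut at about 26% in these data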;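 further: percent drop in integrated peak-minus-baseline over baseline Fluo4 ratio after carbachol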
Hits are given with their value. Hits are enriched below; roughly 4.5% of the tested compounds scored in any of these assays.

Results for COc1ccc(N2CCC(CNC(=S)Nc3cccc(C)c3)C2)cc1 (stereo not drawn) ?
MrgX1 ag: inactive; RGS4 pot: inactive; MrgX1 PAM: inactive; RGS4 block: inactive; MrgX1 antag: inactive; PHOSPHO1 inh: inactive

How did COc1ccc(C2=NC(C)(C)Cc3cc(OC)c(OC)cc32)cc1 do in these assays?
MrgX1 ag: inactive; RGS4 pot: inactive; MrgX1 PAM: inactive; RGS4 block: inactive; MrgX1 antag: inactive

How did COc1cc2c(cc1OC)CN(C(=O)CNC(=O)c1ccc(OC(F)F)cc1)CC2 do in these assays?
MrgX1 ag: inactive; RGS4 pot: inactive; MrgX1 PAM: inactive; RGS4 block: inactive; MrgX1 antag: inactive; PHOSPHO1 inh: inactive

How did COCc1ccc(C(=O)N(C)C2CCCN(Cc3ccccc3F)C2)o1 (stereo not drawn) do in these assays?
MrgX1 ag: inactive; RGS4 pot: -8.6; MrgX1 PAM: inactive; RGS4 block: inactive; MrgX1 antag: inactive; PHOSPHO1 inh: inactive; RGS4 act valid: 56; RGS4 act ctr: inactive

What do the screens show for `O=C(O)c1ccc(N/N=C/c2ccc(OC(=O)c3ccccc3Cl)cc2)cc1`?
MrgX1 ag: inactive; RGS4 pot: -14; MrgX1 PAM: inactive; RGS4 block: inactive; MrgX1 antag: inactive; PHOSPHO1 inh: inactive; RGS4 act valid: inactive; RGS4 act ctr: inactive

How did CCC(=O)N1CCc2cc(S(=O)(=O)NCCC(=O)N3CCN(c4cccc(C)c4)C(C)C3)ccc21 (stereo not drawn) do in these assays?
MrgX1 ag: inactive; RGS4 pot: -8.6; MrgX1 PAM: inactive; RGS4 block: inactive; MrgX1 antag: inactive; PHOSPHO1 inh: inactive; RGS4 act valid: 64; RGS4 act ctr: 84

How did COc1ccc(OC)c(Nc2nc(-c3sc(N)nc3C)cs2)c1 do in these assays?
MrgX1 ag: inactive; RGS4 pot: inactive; MrgX1 PAM: inactive; RGS4 block: inactive; MrgX1 antag: inactive; PHOSPHO1 inh: inactive

What do the screens show for `c1cncc(CSc2nnc(-c3cccnc3)n2Cc2ccco2)c1`?
RGS4 pot: inactive; RGS4 block: inactive; PHOSPHO1 inh: inactive

Results for CN(Cc1cnn(C)c1)C(=O)C1CCC(=O)N(Cc2cccc(F)c2)C1 (stereo not drawn) ?
MrgX1 ag: inactive; RGS4 pot: inactive; MrgX1 PAM: inactive; RGS4 block: inactive; MrgX1 antag: inactive; PHOSPHO1 inh: inactive

Results for Cc1ccc(-c2nc3ccccc3c(=O)n2O)cc1 ?
MrgX1 ag: inactive; RGS4 pot: inactive; MrgX1 PAM: inactive; RGS4 block: inactive; MrgX1 antag: inactive

What do the screens show for `Cc1ccc(Nc2c(-c3ccc(N(C)C)cc3)nc3ncccn23)cc1`?
MrgX1 ag: inactive; RGS4 pot: inactive; MrgX1 PAM: inactive; RGS4 block: inactive; MrgX1 antag: inactive; PHOSPHO1 inh: inactive

How did O=C(OCCN1CCCC1)C1(c2ccccc2)CCCC1 do in these assays?
RGS4 pot: -9.3; RGS4 block: inactive; PHOSPHO1 inh: inactive; RGS4 act valid: 94; RGS4 act ctr: 93

What do the screens show for `CCOCCCNC(=S)Nc1ccc2nc(N3CCOCC3)cc(C)c2c1`?
MrgX1 ag: inactive; RGS4 pot: inactive; MrgX1 PAM: inactive; RGS4 block: inactive; MrgX1 antag: inactive; PHOSPHO1 inh: inactive

What do the screens show for `c1ccc(COc2ccc(CN3CCN(c4ccccn4)CC3)cc2)cc1`?
MrgX1 ag: inactive; RGS4 pot: -8.3; MrgX1 PAM: inactive; RGS4 block: inactive; MrgX1 antag: inactive; PHOSPHO1 inh: inactive; RGS4 act valid: 90; RGS4 act ctr: 58

Results for CCOC(=O)C1=C(COC(=O)c2ccc(OC)c(OC)c2OC)NC(=O)NC1C (stereo not drawn) ?
MrgX1 ag: inactive; RGS4 pot: inactive; MrgX1 PAM: inactive; RGS4 block: inactive; MrgX1 antag: inactive

Results for O=C(OCCN1CCCCC1)C1(c2ccccc2)CCCC1 ?
MrgX1 ag: inactive; RGS4 pot: -10; MrgX1 PAM: inactive; RGS4 block: inactive; MrgX1 antag: inactive; PHOSPHO1 inh: inactive; RGS4 act valid: 92; RGS4 act ctr: 92

How did CCOC(=O)C(=O)/C(=C\N(C)C)c1onc(-c2c(F)cccc2Cl)c1C(=O)OC do in these assays?
MrgX1 ag: inactive; RGS4 pot: inactive; MrgX1 PAM: inactive; RGS4 block: inactive; MrgX1 antag: inactive; PHOSPHO1 inh: inactive

Results for CC1=C(C(=O)OC(C)(C)C)C(c2ccc3ccccc3c2)NC(=O)N1C (stereo not drawn) ?
MrgX1 ag: inactive; RGS4 pot: -8; MrgX1 PAM: inactive; RGS4 block: inactive; MrgX1 antag: inactive; PHOSPHO1 inh: inactive; RGS4 act valid: 94; RGS4 act ctr: 81

Results for COc1cc(CN2CCc3ccccc3C2)ccc1O ?
MrgX1 ag: inactive; RGS4 pot: inactive; MrgX1 PAM: inactive; RGS4 block: inactive; MrgX1 antag: inactive; PHOSPHO1 inh: inactive

Results for COc1ccccc1NC(=O)C(C)OC(=O)CCCOc1ccccc1 (stereo not drawn) ?
MrgX1 ag: inactive; RGS4 pot: inactive; MrgX1 PAM: inactive; RGS4 block: inactive; MrgX1 antag: inactive

What do the screens show for `CC(=O)Nc1cccc(C(=O)OCC(=O)N2CCC(c3ccccc3)=N2)c1`?
MrgX1 ag: inactive; RGS4 pot: inactive; MrgX1 PAM: inactive; RGS4 block: inactive; MrgX1 antag: inactive

How did O=S(=O)(c1ccc(Br)s1)N1CCN(Cc2ccc3c(c2)OCO3)CC1 do in these assays?
MrgX1 ag: inactive; RGS4 pot: -9.3; MrgX1 PAM: inactive; RGS4 block: inactive; MrgX1 antag: inactive; PHOSPHO1 inh: inactive; RGS4 act valid: 90; RGS4 act ctr: 86

Results for CCc1ccc(NS(=O)(=O)c2cccc3nsnc23)cc1 ?
MrgX1 ag: inactive; RGS4 pot: -8.6; MrgX1 PAM: inactive; RGS4 block: inactive; MrgX1 antag: inactive; PHOSPHO1 inh: inactive; RGS4 act valid: 72; RGS4 act ctr: 84

What do the screens show for `COc1ccc(OC)c2sc(N(CCCN(C)C)C(=O)CCS(=O)(=O)c3ccccc3)nc12`?
MrgX1 ag: inactive; RGS4 pot: -13; MrgX1 PAM: inactive; RGS4 block: inactive; MrgX1 antag: -7.6; RGS4 act valid: 84; RGS4 act ctr: 58

What do the screens show for `Cn1nc(C(F)(F)F)c2cc(NC(=O)OCc3ccc(F)cc3)sc21`?
MrgX1 ag: inactive; RGS4 pot: -7.9; MrgX1 PAM: inactive; RGS4 block: inactive; MrgX1 antag: inactive; PHOSPHO1 inh: inactive; RGS4 act valid: 74; RGS4 act ctr: 84
